Data: ChEMBL document CHEMBL4346670, “Discovery of Novel Janus Kinase (JAK) and Histone Deacetylase (HDAC) Dual Inhibitors for the Treatment of Hematological Malignancies” (J Med Chem, 2019)

Key:
K562 [1] = assay: Antiproliferative activity against human K562 cells assessed as reduction in cell viability after 48 hrs by MTT assay; type: functional, cell-based; settings: K562, 48 h
HEL [2] = assay: Antiproliferative activity against HEL cells harboring JAK2 V617F mutant assessed as reduction in cell viability after 48 hrs by MTT assay; type: functional, cell-based; settings: Homo sapiens
Histone deacetylase = assay: Inhibition of HDAC in human HeLa nuclear extract using Boc-Lys(acetyl)-AMC as substrate preincubated for 5 mins followed by substrate addition and measured after 30 mins by fluorescence assay; type: cell-based
[3] = biological target: Tyrosine-protein kinase JAK1 (Homo sapiens, UniProt P23458); assay: Inhibition of recombinant human JAK1 using Ulight-CAGAGAIETDKEYYTVKD as substrate measured after 60 mins by LANCE assay
Summary of the method: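 Human recombinant JAK enzyme assays run by a contract lab. IC50 was taken from a non-linear curve fit, with all parameters allowed to float. Assays were run in replicate (n>2) and reported as mean ± SD.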

[4] = biological target: T1, Tyrosine-protein kinase JAK3 (Homo sapiens, UniProt P52333); assay: Inhibition of recombinant human JAK3 using Ulight-CAGAGAIETDKEYYTVKD as substrate measured after 60 mins by LANCE assay
T1 sequence (P52333 whole entry): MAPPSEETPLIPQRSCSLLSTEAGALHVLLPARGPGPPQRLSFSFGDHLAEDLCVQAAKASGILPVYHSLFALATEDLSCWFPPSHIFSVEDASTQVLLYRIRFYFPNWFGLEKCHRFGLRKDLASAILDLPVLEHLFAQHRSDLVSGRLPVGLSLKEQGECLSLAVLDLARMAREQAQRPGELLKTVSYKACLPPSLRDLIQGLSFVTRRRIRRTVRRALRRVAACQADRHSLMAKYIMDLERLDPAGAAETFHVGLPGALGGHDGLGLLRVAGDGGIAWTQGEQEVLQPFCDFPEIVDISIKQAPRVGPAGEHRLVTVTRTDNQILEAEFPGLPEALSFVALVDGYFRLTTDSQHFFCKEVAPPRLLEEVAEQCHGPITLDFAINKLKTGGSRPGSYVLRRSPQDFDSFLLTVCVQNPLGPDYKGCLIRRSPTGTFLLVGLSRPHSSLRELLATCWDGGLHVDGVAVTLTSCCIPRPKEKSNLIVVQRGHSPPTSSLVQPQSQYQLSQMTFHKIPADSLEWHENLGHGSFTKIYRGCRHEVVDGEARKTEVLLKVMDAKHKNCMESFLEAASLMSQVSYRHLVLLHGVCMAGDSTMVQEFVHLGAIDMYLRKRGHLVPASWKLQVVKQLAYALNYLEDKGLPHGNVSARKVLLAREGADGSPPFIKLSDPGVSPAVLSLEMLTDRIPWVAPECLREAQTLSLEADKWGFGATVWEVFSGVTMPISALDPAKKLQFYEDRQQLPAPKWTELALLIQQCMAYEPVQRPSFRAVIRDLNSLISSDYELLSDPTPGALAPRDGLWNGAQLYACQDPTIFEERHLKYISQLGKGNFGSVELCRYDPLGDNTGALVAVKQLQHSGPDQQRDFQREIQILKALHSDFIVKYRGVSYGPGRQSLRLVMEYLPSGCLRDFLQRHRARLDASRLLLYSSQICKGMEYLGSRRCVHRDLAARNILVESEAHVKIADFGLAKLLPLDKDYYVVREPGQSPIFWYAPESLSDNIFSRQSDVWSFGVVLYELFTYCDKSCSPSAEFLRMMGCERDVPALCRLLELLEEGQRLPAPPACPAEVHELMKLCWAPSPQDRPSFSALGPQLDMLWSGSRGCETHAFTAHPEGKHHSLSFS

Histone deacetylase 2 = Histone deacetylase 2 (Homo sapiens, UniProt Q92769); assay: Inhibition of HDAC2 (unknown origin) using Boc-Lys(acetyl)-AMC as substrate preincubated for 5 mins followed by substrate addition and measured after 30 mins by fluorescence assay
Histone deacetylase 8 = biological target: T2, Histone deacetylase 8 (Homo sapiens, UniProt Q9BY41); assay: Inhibition of HDAC8 (unknown origin) using Boc-Lys(trifluoroacetyl)-AMC as substrate preincubated for 5 mins followed by substrate addition and measured after 30 mins by fluorescence assay
T2 sequence (Q9BY41 whole entry): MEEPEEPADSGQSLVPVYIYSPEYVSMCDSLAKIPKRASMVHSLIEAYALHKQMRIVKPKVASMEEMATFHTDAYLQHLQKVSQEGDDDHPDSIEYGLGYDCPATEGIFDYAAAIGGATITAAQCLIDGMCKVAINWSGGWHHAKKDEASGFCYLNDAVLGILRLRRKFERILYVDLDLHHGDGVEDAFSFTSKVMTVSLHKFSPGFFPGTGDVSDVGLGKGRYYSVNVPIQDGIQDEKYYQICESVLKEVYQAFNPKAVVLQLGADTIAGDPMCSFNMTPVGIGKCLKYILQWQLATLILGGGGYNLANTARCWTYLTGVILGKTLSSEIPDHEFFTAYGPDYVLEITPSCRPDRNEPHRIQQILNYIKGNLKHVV

MOLT-4 = assay: Antiproliferative activity against human MOLT4 cells assessed as reduction in cell viability after 48 hrs by MTT assay; type: functional, cell-based; settings: MOLT-4, 48 h
Summary of the method: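 Cells kept in RPMI1640 with 10% FBS at 37 °C, 5% CO2. Seeded and grown for 12 h, then exposed to a range of compound concentrations for 48 h. 0.5% MTT added for 4 h, formazan dissolved in DMSO, absorbance read at 570 nm.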

Jurkat = assay: Antiproliferative activity against human Jurkat cells assessed as reduction in cell viability after 48 hrs by MTT assay; type: functional, cell-based
HEL [5] = assay: Induction of apoptosis in HEL cells assessed as viable cells at 1 uM after 24 hrs by Annexin-V/propidium iodide staining-based flow cytometric analysis (reference value: 87.5%); type: functional, Homo sapiens; settings: Homo sapiens, HEL, 24 h; read-out: Activity
HEL [6] = assay: Induction of apoptosis in HEL cells assessed as early apoptotic cells at 1 uM after 24 hrs by Annexin-V/propidium iodide staining-based flow cytometric analysis (reference value: 12.5%); type: functional, Homo sapiens
HEL [7] = assay: Induction of apoptosis in HEL cells assessed as necrotic apoptotic cells at 1 uM after 24 hrs by Annexin-V/propidium iodide staining-based flow cytometric analysis (reference value: 0.011%); type: functional, Homo sapiens
K562 [8] = assay: Induction of apoptosis in human K562 cells assessed as viable cells at 1 uM after 24 hrs by Annexin-V/propidium iodide staining-based flow cytometric analysis (reference value: 85.7%); type: functional; settings: Homo sapiens, K562, 24 h; read-out: Activity
K562 [9] = assay: Induction of apoptosis in human K562 cells assessed as early apoptotic cells at 1 uM after 24 hrs by Annexin-V/propidium iodide staining-based flow cytometric analysis (reference value: 7.55%); type: functional
K562 [10] = assay: Induction of apoptosis in human K562 cells assessed as late apoptotic cells at 1 uM after 24 hrs by Annexin-V/propidium iodide staining-based flow cytometric analysis (reference value: 5.87%); type: functional
K562 [11] = assay: Induction of apoptosis in human K562 cells assessed as necrotic apoptotic cells at 1 uM after 24 hrs by Annexin-V/propidium iodide staining-based flow cytometric analysis (reference value: 0.827%); type: functional

Tyrosine-protein kinase JAK1, sequence (P23458 whole entry): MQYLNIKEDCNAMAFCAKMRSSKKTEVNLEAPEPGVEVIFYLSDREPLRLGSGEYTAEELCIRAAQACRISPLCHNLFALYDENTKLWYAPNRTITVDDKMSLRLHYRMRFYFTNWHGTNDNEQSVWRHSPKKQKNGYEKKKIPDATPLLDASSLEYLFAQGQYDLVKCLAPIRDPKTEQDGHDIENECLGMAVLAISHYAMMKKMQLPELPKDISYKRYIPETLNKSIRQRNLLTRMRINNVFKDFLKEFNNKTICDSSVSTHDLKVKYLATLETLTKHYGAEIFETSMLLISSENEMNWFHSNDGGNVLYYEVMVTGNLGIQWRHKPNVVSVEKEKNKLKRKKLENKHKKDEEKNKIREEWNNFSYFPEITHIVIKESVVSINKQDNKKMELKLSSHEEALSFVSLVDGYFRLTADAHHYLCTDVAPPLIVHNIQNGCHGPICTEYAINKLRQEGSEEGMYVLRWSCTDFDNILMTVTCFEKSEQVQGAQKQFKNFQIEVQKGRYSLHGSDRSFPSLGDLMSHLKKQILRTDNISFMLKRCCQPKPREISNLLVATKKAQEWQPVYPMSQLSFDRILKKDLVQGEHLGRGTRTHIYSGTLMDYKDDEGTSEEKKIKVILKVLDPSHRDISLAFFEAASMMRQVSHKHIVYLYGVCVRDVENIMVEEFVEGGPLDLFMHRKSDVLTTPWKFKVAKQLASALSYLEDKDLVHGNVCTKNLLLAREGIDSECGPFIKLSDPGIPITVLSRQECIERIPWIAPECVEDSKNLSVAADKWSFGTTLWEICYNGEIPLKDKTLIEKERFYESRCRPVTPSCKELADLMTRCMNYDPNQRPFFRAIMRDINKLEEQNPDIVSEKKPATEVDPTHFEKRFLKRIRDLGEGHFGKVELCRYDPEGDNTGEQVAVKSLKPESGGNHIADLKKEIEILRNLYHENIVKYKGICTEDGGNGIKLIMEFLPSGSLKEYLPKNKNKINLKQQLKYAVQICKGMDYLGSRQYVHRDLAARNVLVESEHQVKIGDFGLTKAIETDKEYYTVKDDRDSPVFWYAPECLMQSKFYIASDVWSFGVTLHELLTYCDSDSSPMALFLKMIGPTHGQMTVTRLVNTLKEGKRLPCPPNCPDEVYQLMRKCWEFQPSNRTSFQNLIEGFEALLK
Histone deacetylase 2, sequence (Q92769 whole entry): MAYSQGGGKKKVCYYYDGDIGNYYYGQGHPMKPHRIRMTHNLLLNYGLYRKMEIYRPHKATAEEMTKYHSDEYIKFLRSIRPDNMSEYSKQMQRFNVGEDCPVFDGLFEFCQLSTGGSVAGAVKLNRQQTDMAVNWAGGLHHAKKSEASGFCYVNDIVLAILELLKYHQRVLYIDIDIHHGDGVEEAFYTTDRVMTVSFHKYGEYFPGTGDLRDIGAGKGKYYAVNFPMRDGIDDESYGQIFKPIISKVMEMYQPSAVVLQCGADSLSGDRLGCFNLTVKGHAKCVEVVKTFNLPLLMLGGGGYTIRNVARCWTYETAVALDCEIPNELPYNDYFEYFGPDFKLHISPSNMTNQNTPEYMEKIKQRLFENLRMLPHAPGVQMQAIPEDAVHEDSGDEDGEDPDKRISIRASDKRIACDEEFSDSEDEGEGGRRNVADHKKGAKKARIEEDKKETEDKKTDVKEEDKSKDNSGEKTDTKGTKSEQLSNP

## O=C(CCCCCCn1cc(Nc2ncc(Cl)c(Nc3cccc(Cl)c3)n2)cn1)NO
K562 [1]
  IC50: 380 nM
HEL [2]
  IC50: 140 nM
Histone deacetylase
  IC50: 0.02 µM
[3]
  IC50: 15 nM
[4]
  IC50: 3.3 nM
Histone deacetylase 2
  IC50: 130 nM
Histone deacetylase 8
  IC50: 840 nM
MOLT-4
  IC50: 130 nM
Jurkat
  IC50: 100 nM
HEL [5]
  viability at 1 µM: 5.97%
HEL [6]
  Activity: 22.8%
HEL [7]
  Activity: 2.58%
K562 [8]
  viability at 1 µM: 53.6%
K562 [9]
  Activity: 15.3%
K562 [10]
  Activity: 30%
K562 [11]
  Activity: 1.14%

## O=C(CCCCCn1cc(Nc2ncc(Cl)c(Nc3ccc(Cl)cc3)n2)cn1)NO
K562 [1]
  IC50: 490 nM
HEL [2]
  IC50: 90 nM
Histone deacetylase
  IC50: 0.002 µM
[3]
  IC50: 4.8 nM
[4]
  IC50: 7.4 nM
Histone deacetylase 2
  IC50: 120 nM
Histone deacetylase 8
  IC50: 2470 nM
MOLT-4
  IC50: 80 nM
Jurkat
  IC50: 60 nM
HEL [5]
  viability at 1 µM: 4.31%
HEL [6]
  Activity: 27.8%
HEL [7]
  Activity: 7.97%
K562 [8]
  viability at 1 µM: 17.6%
K562 [9]
  Activity: 34.4%
K562 [10]
  Activity: 46.9%
K562 [11]
  Activity: 1.07%
